According to the M2OR odorant receptor database:

Assays:
Settings in all cases: stereoisomer not certain
UniProt Q924H8 = molecular target: T1, UniProt Q924H8
T1 sequence (whole entry): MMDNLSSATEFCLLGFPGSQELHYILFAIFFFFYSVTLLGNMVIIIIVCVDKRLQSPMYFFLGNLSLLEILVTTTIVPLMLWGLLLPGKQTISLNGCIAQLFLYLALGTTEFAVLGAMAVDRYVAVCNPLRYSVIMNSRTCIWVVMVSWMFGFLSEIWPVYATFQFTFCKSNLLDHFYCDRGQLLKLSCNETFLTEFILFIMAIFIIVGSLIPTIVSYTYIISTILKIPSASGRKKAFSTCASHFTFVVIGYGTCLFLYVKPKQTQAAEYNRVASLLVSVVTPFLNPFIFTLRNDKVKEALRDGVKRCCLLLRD
How it was run: (§1)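 Whether a receptor–molecule pair is responsive (active) rests on the original authors' judgment that its measured signal was statistically different from baseline. Pairs without that judgment are non-responsive (inactive). Sources used varied assay methods, commonly transient luciferase assays in mammalian cell lines.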

UniProt Q924X8 = molecular target: T2, UniProt Q924X8
T2 sequence (whole entry): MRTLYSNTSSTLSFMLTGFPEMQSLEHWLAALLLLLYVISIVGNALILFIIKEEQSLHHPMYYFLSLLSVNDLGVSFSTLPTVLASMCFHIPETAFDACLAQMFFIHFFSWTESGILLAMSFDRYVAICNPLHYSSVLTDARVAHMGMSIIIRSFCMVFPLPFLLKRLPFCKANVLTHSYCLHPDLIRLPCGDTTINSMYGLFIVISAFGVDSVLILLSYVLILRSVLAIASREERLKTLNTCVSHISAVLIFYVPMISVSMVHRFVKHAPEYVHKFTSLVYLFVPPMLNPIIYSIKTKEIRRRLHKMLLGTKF
How it was run: as §1

UniProt Q9EPN9 = molecular target: T3, UniProt Q9EPN9
T3 sequence (whole entry): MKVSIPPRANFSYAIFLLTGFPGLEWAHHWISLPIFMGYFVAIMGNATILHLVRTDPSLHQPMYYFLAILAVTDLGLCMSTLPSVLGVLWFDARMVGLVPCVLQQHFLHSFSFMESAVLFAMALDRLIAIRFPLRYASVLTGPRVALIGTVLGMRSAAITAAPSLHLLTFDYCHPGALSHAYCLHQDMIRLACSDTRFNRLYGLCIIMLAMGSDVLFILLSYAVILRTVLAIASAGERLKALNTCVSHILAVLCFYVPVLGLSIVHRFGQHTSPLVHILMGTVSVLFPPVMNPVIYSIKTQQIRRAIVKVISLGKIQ
How it was run: as §1

UniProt Q9R0K2 = molecular target: UniProt Q9R0K2
Chain of UniProt Q9R0K2 (Q9R0K2 as listed by the source): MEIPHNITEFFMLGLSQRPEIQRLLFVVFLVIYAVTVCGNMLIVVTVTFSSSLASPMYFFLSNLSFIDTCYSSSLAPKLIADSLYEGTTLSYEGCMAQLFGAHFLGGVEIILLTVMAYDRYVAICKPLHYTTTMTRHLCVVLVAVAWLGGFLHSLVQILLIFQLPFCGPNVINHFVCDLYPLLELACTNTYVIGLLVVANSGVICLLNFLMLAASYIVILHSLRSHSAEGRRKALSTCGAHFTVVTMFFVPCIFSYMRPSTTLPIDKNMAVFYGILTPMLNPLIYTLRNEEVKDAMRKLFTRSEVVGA
How it was run: as §1

UniProt Q9WU86 = molecular target: T4, UniProt Q9WU86
T4 sequence (whole entry): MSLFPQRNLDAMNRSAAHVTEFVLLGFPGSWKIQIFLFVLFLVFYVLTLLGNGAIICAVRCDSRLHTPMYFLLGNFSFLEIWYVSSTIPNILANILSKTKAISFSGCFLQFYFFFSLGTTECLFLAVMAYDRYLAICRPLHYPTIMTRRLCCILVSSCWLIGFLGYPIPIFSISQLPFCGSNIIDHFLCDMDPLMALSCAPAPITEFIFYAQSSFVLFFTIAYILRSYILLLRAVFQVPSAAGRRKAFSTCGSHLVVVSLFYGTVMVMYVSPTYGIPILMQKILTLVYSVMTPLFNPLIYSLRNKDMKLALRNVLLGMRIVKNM
How it was run: as §1

UniProt Q9WU94 = molecular target: T5, UniProt Q9WU94
T5 sequence (whole entry): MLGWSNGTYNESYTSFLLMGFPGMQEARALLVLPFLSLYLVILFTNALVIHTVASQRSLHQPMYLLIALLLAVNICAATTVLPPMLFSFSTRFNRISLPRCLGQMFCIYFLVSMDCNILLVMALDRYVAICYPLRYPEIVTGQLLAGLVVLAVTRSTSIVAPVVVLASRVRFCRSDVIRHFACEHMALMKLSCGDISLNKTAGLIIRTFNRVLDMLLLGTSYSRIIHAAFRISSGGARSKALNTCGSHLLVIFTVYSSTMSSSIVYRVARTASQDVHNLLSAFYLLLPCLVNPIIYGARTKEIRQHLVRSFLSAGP
How it was run: as §1

UniProt Q9WVD7 = molecular target: T6, UniProt Q9WVD7
T6 sequence (whole entry): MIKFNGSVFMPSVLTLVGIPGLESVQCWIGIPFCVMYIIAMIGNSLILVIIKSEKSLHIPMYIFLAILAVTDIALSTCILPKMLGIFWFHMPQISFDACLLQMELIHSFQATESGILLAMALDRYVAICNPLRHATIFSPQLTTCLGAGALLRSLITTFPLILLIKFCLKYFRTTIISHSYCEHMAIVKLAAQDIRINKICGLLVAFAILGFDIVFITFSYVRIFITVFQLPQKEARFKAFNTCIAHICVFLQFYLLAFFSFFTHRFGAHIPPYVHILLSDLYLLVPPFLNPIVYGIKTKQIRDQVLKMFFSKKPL
How it was run: as §1

UniProt Q9WVD9 = molecular target: UniProt Q9WVD9
Chain of UniProt Q9WVD9 (Q9WVD9 as listed by the source): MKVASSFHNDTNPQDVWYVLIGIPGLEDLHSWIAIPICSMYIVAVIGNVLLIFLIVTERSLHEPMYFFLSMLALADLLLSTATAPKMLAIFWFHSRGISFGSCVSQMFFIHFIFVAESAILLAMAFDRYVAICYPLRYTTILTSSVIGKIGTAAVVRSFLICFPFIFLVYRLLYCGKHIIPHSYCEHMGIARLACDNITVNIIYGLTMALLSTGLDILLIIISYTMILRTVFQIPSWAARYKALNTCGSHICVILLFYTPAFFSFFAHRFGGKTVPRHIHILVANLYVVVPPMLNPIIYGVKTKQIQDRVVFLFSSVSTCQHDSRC
How it was run: as §1

UniProt Q9WVN5 = molecular target: T7, UniProt Q9WVN5
T7 sequence (whole entry): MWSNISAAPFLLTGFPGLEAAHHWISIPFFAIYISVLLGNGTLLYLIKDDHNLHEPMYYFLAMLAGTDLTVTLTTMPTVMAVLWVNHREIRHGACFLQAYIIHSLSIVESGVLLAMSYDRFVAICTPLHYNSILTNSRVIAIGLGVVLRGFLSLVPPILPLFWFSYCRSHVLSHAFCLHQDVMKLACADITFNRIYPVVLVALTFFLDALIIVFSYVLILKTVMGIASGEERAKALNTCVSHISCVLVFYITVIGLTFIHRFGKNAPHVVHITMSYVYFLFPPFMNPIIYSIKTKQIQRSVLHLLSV
How it was run: as §1

UniProt Q99NH4 = molecular target: T8, UniProt Q99NH4
T8 sequence (whole entry): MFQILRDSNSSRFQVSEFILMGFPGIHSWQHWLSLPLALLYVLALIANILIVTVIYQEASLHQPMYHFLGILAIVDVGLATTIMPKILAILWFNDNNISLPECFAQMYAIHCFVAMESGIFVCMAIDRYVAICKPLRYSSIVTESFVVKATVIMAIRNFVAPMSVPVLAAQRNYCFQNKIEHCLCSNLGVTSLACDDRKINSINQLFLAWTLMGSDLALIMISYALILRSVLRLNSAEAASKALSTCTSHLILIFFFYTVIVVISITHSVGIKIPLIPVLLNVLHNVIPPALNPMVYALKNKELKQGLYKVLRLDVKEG
How it was run: as §1
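Note: active if original authors judged signal statistically different from baseline.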

SMILES | odorant receptor agonist call (UniProt Q924H8) | odorant receptor agonist call (UniProt Q924X8) | odorant receptor agonist call (UniProt Q9EPN9) | odorant receptor agonist call (UniProt Q9R0K2) | odorant receptor agonist call (UniProt Q9WU86) | odorant receptor agonist call (UniProt Q9WU94) | odorant receptor agonist call (UniProt Q9WVD7) | odorant receptor agonist call (UniProt Q9WVD9) | odorant receptor agonist call (UniProt Q9WVN5) | odorant receptor agonist call (UniProt Q99NH4)
CC(C)CS | inactive |  |  |  |  |  |  |  |  | 
CCCCCCCCO | inactive | inactive | inactive | inactive | inactive | inactive | active | inactive | inactive | 
CCCCCCCCS | inactive |  | inactive | inactive | inactive |  |  | inactive | inactive | 
CCCCC=O | inactive |  |  |  |  | inactive |  |  |  | inactive
CCCCC(=O)O | inactive | inactive | inactive | inactive | inactive | inactive | inactive | inactive | active | inactive
O=C(O)CCCCCCCCC(=O)O | inactive |  |  |  |  |  |  |  |  | inactive
CC=Cc1ccc(OC)cc1 | inactive |  |  |  |  |  |  |  |  | 
COc1cnccn1 | inactive |  |  |  |  |  |  |  |  | 
CCCCCCCCC(=O)O | inactive | inactive | inactive | inactive | inactive | inactive | active | inactive | inactive | active
CCCCCCCCCC(=O)[O-].[H+] | inactive |  | inactive | inactive | inactive | inactive |  | inactive | inactive | inactive
CC1(C)CC(=O)CC(=O)C1 | inactive |  |  |  |  |  |  |  |  | 
C=C(C)C1CCC(C)C(=O)C1 (stereo not given) | inactive |  | inactive | inactive | inactive |  |  | inactive | inactive | 
CCCC(C)C(=O)OCC (stereo not given) | inactive |  |  |  |  |  |  |  |  | 
CCCCCCCCCCO | inactive |  | inactive | inactive | inactive |  |  | inactive | inactive | inactive
CCCCCC(=O)CC | inactive |  | inactive | inactive | inactive |  |  | inactive | inactive | 
CC(C)CCN | inactive |  |  |  |  |  |  |  |  | 
CC(C)=CCCC(C)CCO (stereo not given) | inactive |  | inactive | inactive | inactive |  |  | inactive | inactive | 
CCCCCCCC(C)=O | inactive |  | inactive | inactive | inactive |  |  | inactive | inactive | 
CCCCCCCO | inactive | inactive | inactive | inactive | inactive | inactive | inactive | inactive | inactive | inactive
